# Measurements from ChEMBL document CHEMBL3217692, “Synthesis and cytotoxicity evaluation of novel pyrido[3,4-d]pyrimidine derivatives as potential anticancer agents” (2012).
# Columns and labels:
# Assay type in all cases: functional
# MCF7 = assay: Cytotoxicity against human MCF7 cells assessed as cell growth at 10 uM after 48 hrs by sulforhodamine B assay relative to control; details: MCF7, 48 h, read-out: Activity
# How it was run: (§1)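 Adherent cells were grown in RPMI 1640 with 5% FBS and 2 mM L-glutamine, seeded at 5000–40 000 cells/well by doubling time, and held 24 h at 37 °C, 5% CO2 before drug. Time-zero plates were TCA-fixed. Compound in DMSO, single dose 10 μM, 48 h. Cells were fixed with cold TCA (final 10%, 60 min, 4 °C) and stained with 0.4% SRB. Bound dye was dissolved in 10 mM Tris base and read at 515 nm. Percent growth was derived from time-zero, control and treated absorbances.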
# SNB-75 = assay: Cytotoxicity against human SNB75 cells assessed as cell growth at 10 uM after 48 hrs by sulforhodamine B assay relative to control; details: SNB-75, 48 h, read-out: Activity; how it was run: as §1
# SW-620 = assay: Cytotoxicity against human SW620 cells assessed as cell growth at 10 uM after 48 hrs by sulforhodamine B assay relative to control; details: SW-620, 48 h, read-out: Activity; how it was run: as §1
# DU-145 = assay: Cytotoxicity against human DU145 cells assessed as cell growth at 10 uM after 48 hrs by sulforhodamine B assay relative to control; details: DU-145, 48 h, read-out: Activity; how it was run: as §1
# TK-10 = assay: Cytotoxicity against human TK10 cells assessed as cell growth at 10 uM after 48 hrs by sulforhodamine B assay relative to control; details: TK-10, 48 h, read-out: Activity
# How it was run: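 NCI-60 single-dose screen. Cells were grown in RPMI 1640 with 5% FBS and 2 mM L-glutamine, seeded at 5000–40 000 cells/well according to doubling time, and pre-incubated 24 h at 37 °C, 5% CO2. Time-zero plates were TCA-fixed at dosing. Compound in DMSO was given at 10 μM for 48 h. Cells were then fixed in cold TCA, stained with 0.4% SRB, solubilised in 10 mM Tris base and read at 515 nm. Growth % was calculated from time-zero, control and treated absorbances.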
# SK-MEL-5 = assay: Cytotoxicity against human SK-MEL-5 cells assessed as cell growth at 10 uM after 48 hrs by sulforhodamine B assay relative to control; details: SK-MEL-5, 48 h, read-out: Activity; how it was run: as §1
# CAKI-1 = assay: Cytotoxicity against human CAKI-1 cells assessed as cell growth at 10 uM after 48 hrs by sulforhodamine B assay relative to control; details: CAKI-1, 48 h, read-out: Activity; how it was run: as §1
# SN12C = assay: Cytotoxicity against human SN12C cells assessed as cell growth at 10 uM after 48 hrs by sulforhodamine B assay relative to control; details: read-out: Activity; how it was run: as §1
# HT-29 = assay: Cytotoxicity against human HT-29 cells assessed as cell growth at 10 uM after 48 hrs by sulforhodamine B assay relative to control; details: HT-29, 48 h, read-out: Activity; how it was run: as §1
# SK-OV-3 = assay: Cytotoxicity against human SKOV3 cells assessed as cell growth at 10 uM after 48 hrs by sulforhodamine B assay relative to control; details: SK-OV-3, 48 h, read-out: Activity; how it was run: as §1
# MDA-MB-468 = assay: Cytotoxicity against human MDA-MB-468 cells assessed as cell growth at 10 uM after 48 hrs by sulforhodamine B assay relative to control; details: MDA-MB-468, 48 h, read-out: Activity; how it was run: as §1
# NCI-H23 = assay: Cytotoxicity against human NCI-H23 cells assessed as cell growth at 10 uM after 48 hrs by sulforhodamine B assay relative to control; details: NCI-H23, 48 h, read-out: Activity; how it was run: as §1
# [1] = Cytotoxicity against human OVCAR8 cells assessed as cell growth at 10 uM after 48 hrs by sulforhodamine B assay relative to control; details: OVCAR-8, 48 h, read-out: Activity; how it was run: as §1
# RPMI-8226 = assay: Cytotoxicity against human RPMI8226 cells assessed as cell growth at 10 uM after 48 hrs by sulforhodamine B assay relative to control; details: RPMI-8226, 48 h, read-out: Activity
# How it was run: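 Suspension lines were cultured in RPMI 1640 with 5% FBS and 2 mM L-glutamine, plated at 5000–40 000 cells/well and preincubated 24 h (37 °C, 5% CO2). Compound in DMSO was given at a single 10 μM dose for 48 h. Settled cells were fixed with 80% TCA (final 16%), then stained with SRB and read at 515 nm. Growth percentage was taken relative to time-zero and untreated control absorbances.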
# SK-MEL-28 = assay: Cytotoxicity against human SK-MEL-28 cells assessed as cell growth at 10 uM after 48 hrs by sulforhodamine B assay relative to control; details: SK-MEL-28, 48 h, read-out: Activity; how it was run: as §1
# A549 = assay: Cytotoxicity against human A549 cells assessed as cell growth at 10 uM after 48 hrs by sulforhodamine B assay relative to control; details: A549, 48 h, read-out: Activity; how it was run: as §1
# HCT-116 = assay: Cytotoxicity against human HCT116 cells assessed as cell growth at 10 uM after 48 hrs by sulforhodamine B assay relative to control; details: HCT-116, 48 h, read-out: Activity; how it was run: as §1
# ACHN = assay: Cytotoxicity against human ACHN cells assessed as cell growth at 10 uM after 48 hrs by sulforhodamine B assay relative to control; details: read-out: Activity; how it was run: as §1
# PC-3 = assay: Cytotoxicity against human PC3 cells assessed as cell growth at 10 uM after 48 hrs by sulforhodamine B assay relative to control; details: PC-3, 48 h, read-out: Activity; how it was run: as §1
# 786-0 = assay: Cytotoxicity against human 786-0 cells assessed as cell growth at 10 uM after 48 hrs by sulforhodamine B assay relative to control; details: 786-0, 48 h, read-out: Activity; how it was run: as §1
# MDA-MB-435 = assay: Cytotoxicity against human MDA-MB-435 cells assessed as cell growth at 10 uM after 48 hrs by sulforhodamine B assay relative to control; details: MDA-MB-435, 48 h, read-out: Activity; how it was run: as §1
# A498 = assay: Cytotoxicity against human A498 cells assessed as cell growth at 10 uM after 48 hrs by sulforhodamine B assay relative to control; details: A498, 48 h, read-out: Activity; how it was run: as §1
# HOP-62 = assay: Cytotoxicity against human HOP62 cells assessed as cell growth at 10 uM after 48 hrs by sulforhodamine B assay relative to control; details: HOP-62, 48 h, read-out: Activity; how it was run: as §1
# KM12 = assay: Cytotoxicity against human KM12 cells assessed as cell growth at 10 uM after 48 hrs by sulforhodamine B assay relative to control; details: KM12, 48 h, read-out: Activity; how it was run: as §1
# NCI-H322M = assay: Cytotoxicity against human NCI-H322M cells assessed as cell growth at 10 uM after 48 hrs by sulforhodamine B assay relative to control; details: read-out: Activity; how it was run: as §1
# MDA-MB-231 = assay: Cytotoxicity against human MDA-MB-231 cells assessed as cell growth at 10 uM after 48 hrs by sulforhodamine B assay relative to control; details: MDA-MB-231, 48 h, read-out: Activity; how it was run: as §1
# [2] = Cytotoxicity against human HCT15 cells assessed as cell growth at 10 uM after 48 hrs by sulforhodamine B assay relative to control; details: HCT-15, 48 h, read-out: Activity; how it was run: as §1
structure (smiles),measurement,setting,value
COc1nccc2c(-c3cccc(F)c3)nc(N)nc12,growth at 10 µM,MCF7,39.2%
same,growth at 10 µM,SNB-75,91.1%
same,growth at 10 µM,SW-620,112%
same,growth at 10 µM,DU-145,110%
same,growth at 10 µM,TK-10,101%
same,growth at 10 µM,SK-MEL-5,108%
same,growth at 10 µM,CAKI-1,104%
same,growth at 10 µM,SN12C,115%
same,growth at 10 µM,HT-29,96.4%
same,growth at 10 µM,SK-OV-3,105%
same,growth at 10 µM,MDA-MB-468,28.6%
same,growth at 10 µM,NCI-H23,104%
same,growth at 10 µM,[1],85.6%
same,growth at 10 µM,RPMI-8226,107%
same,growth at 10 µM,SK-MEL-28,97%
same,growth at 10 µM,A549,94.7%
same,growth at 10 µM,HCT-116,104%
same,growth at 10 µM,ACHN,99.7%
same,growth at 10 µM,PC-3,93%
same,growth at 10 µM,786-0,100%
same,growth at 10 µM,MDA-MB-435,118%
same,growth at 10 µM,A498,88.5%
same,growth at 10 µM,HOP-62,104%
same,growth at 10 µM,KM12,104%
same,growth at 10 µM,NCI-H322M,112%
same,growth at 10 µM,MDA-MB-231,107%
same,growth at 10 µM,[2],95%
